Consider one compound from ChEMBL document CHEMBL5257020, “Discovery of a 9-mer Cationic Peptide (LTX-315) as a Potential First in Class Oncolytic Peptide” (J Med Chem, 2016).

The target of series [1] is T1, Cytochrome P450 2C9 (Homo sapiens, UniProt P11712). In words: Inhibition of CYP2C9 in human liver microsomes using diclofenac as substrate assessed as reduction in substrate hydroxylation incubated for 30 mins in presence of beta-NADPH measured by LC-MS/MS analysis. It is filed as ADME, Microsome. A digest of the protocol: (§1)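 Pooled human liver microsomes (50 donors) in 100 mM phosphate, pH 7.4, with 2 mM β-NADPH. Protein 0.1 mg/mL (2A6, 2C8, 2C9, 2E1, 3A4) or 0.3 mg/mL (1A2, 2B6, 2C19, 2D6). Test article 0–100 μM final, preincubated ~37 °C 5 or 30 min before isoform-selective substrate. Quenched in methanol with internal standard. Metabolite measured by LC–MS/MS against standard curve. Duplicates, with selective inhibitor positive controls.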
In general terms: Microsomes from liver hold many membrane-bound enzymes, among them those of drug oxidation.

Series [2] can be described thus: Protein binding in human plasma assessed as bound fraction at 200 to 1000 ng/ml incubated for 20 hrs in presence of AEBSF by LC-MS/MS analysis. To be noted: dose 200-1000 ng/ml, read-out: PPB. It is filed as ADME, cell-free. A digest of the protocol: (§2)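 Pooled plasma (human volunteers; Han Wistar rat; Beagle dog) containing AEBSF 1 mg/mL. Spiked to 200, 500 or 1000 ng/mL final, in duplicate. Ultracentrifuged 45 000 rpm, 37 °C, 20 h. Supernatant quantified by LC–MS/MS. % bound = [(C − CS)/C] × 100. Values are upper limits because of residual degradation.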

Series [3] addresses T2, Cytochrome P450 3A4 (Homo sapiens, UniProt P08684). In words: Inhibition of CYP3A4 in human liver microsomes using testosterone as substrate assessed as reduction in substrate hydroxylation incubated for 5 mins in presence of beta-NADPH measured by LC-MS/MS analysis. The series is classed as ADME, Microsome. The essentials:
as §1

The target in a further series is Cytochrome P450 2A6 (Homo sapiens, UniProt P11509). Briefly: Inhibition of CYP2A6 in human liver microsomes using coumarin as substrate assessed as reduction in substrate hydroxylation incubated for 5 mins in presence of beta-NADPH measured by LC-MS/MS analysis. It is filed as ADME, Microsome. The essentials:
as §1

Series [4] is described as follows: Drug recovery in human plasma incubated for 20 hrs in presence of serine protease inhibitor AEBSF (reference value: 176 ng/ml). It is filed as ADME, cell-free.
Series [5] has as its target T2, Cytochrome P450 3A4. Briefly: Inhibition of CYP3A4 in human liver microsomes using midazolam as substrate assessed as reduction in substrate hydroxylation incubated for 30 mins in presence of beta-NADPH measured by LC-MS/MS analysis. It is filed as ADME, Microsome. The essentials:
as §1

Series [6] can be described thus: Ratio of drug concentration in human blood to plasma measured after 60 mins by LC-MS/MS analysis. It is filed as ADME, cell-free. The essentials: (§3)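 Pooled fresh whole blood (≥3 male and 3 female human, beagle dog or rat donors) spiked to 200 ng/mL. Incubated ~37 °C on rotary mixer over 0–120 min. Hematocrit determined. Blood and plasma analysed by LC–MS/MS. Blood/plasma ratio = Cb/C. Cell association = {[C(1 − H)]/Cb} × 100. Values at 60 min, mean of two independent measurements.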

A short description of series [7]: Protein binding in Han Wistar rat plasma assessed as bound fraction at 200 to 1000 ng/ml incubated for 20 hrs in presence of AEBSF by LC-MS/MS analysis. The note with it: dose 200-1000 ng/ml, read-out: PPB. The series is classed as ADME, cell-free. The essentials: as §2
Series [8] can be described thus: Drug uptake in Beagle dog Red blood cells at 60 mins by LC-MS/MS analysis. The series is classed as ADME, cell-based, Canis lupus familiaris. To be noted: erythrocyte, 1 h. A digest of the protocol: as §3
Series [9] is described as follows: Ratio of drug concentration in rat blood to plasma measured after 60 mins by LC-MS/MS analysis. The series is classed as ADME, cell-free. A digest of the protocol:
as §3

Series [10] can be described thus: Hemolytic activity in human red blood cells incubated for 1 hr by spectrophotometric microtiter plate reader method. It is filed as toxicity, cell-based, Erythrocyte.
In series [11] the target is T3, Cytochrome P450 2E1 (Homo sapiens, UniProt P05181). Briefly: Inhibition of CYP2E1 in human liver microsomes using chlorzoxazone as substrate assessed as reduction in substrate hydroxylation incubated for 30 mins in presence of beta-NADPH measured by LC-MS/MS analysis. It is filed as ADME, Microsome. The essentials:
as §1

The target of series [12] is T3, Cytochrome P450 2E1. Briefly: Inhibition of CYP2E1 in human liver microsomes using chlorzoxazone as substrate assessed as reduction in substrate hydroxylation incubated for 5 mins in presence of beta-NADPH measured by LC-MS/MS analysis. It is filed as ADME, Microsome. The essentials: as §1
The target of another series is Cytochrome P450 2C19 (Homo sapiens, UniProt P33261). Briefly: Inhibition of CYP2C19 in human liver microsomes using (S)-mephenytoin as substrate assessed as reduction in substrate hydroxylation incubated for 5 mins in presence of beta-NADPH measured by LC-MS/MS analysis. It is filed as ADME, Microsome. The essentials:
as §1

The nature of series [13]: Half life in human plasma measured by RP-HPLC analysis. It is filed as ADME, cell-free.
Another series has as its target Cytochrome P450 2D6 (Homo sapiens, UniProt P10635). Briefly: Inhibition of CYP2D6 in human liver microsomes using bufuralol as substrate assessed as reduction in substrate hydroxylation incubated for 5 mins in presence of beta-NADPH measured by LC-MS/MS analysis. The series is classed as ADME, Microsome. A digest of the protocol: as §1
The nature of series [14]: Stability in pooled and cryopreserved human hepatocytes assessed as intrinsic clearance measured per 10^6 cells at 1 uM measured for 90 mins by LC-MS/MS analysis. It is filed as ADME, cell-based, Hepatocyte. The note with it: read-out: CLH. A digest of the protocol:
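Pooled cryopreserved hepatocytes at 0.5 million cells/mL, incubated at about 37 °C with 1 μM initial peptide. Supernatant after centrifugation analysed by LC–MS/MS (MRM) using a D-Trp7,9,10-substance P internal standard. Peak height was referenced to time zero, and t1/2 = −0.693/slope of ln concentration vs time. Clint = 0.693/t1/2 × Vinc per million cells. Testosterone, midazolam and 4-methylumbelliferone were the positive controls. Duplicates; mean of two experiments.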

Series [15] deals with T2, Cytochrome P450 3A4. In words: Inhibition of CYP3A4 in human liver microsomes using testosterone as substrate assessed as reduction in substrate hydroxylation incubated for 30 mins in presence of beta-NADPH measured by LC-MS/MS analysis. The series is classed as ADME, Microsome. A digest of the protocol:
as §1

Series [16] has as its target T1, Cytochrome P450 2C9. In words: Inhibition of CYP2C9 in human liver microsomes using diclofenac as substrate assessed as reduction in substrate hydroxylation incubated for 5 mins in presence of beta-NADPH measured by LC-MS/MS analysis. It is filed as ADME, Microsome. The essentials:
as §1

Series [17] is described as follows: Stability in pooled and cryopreserved human hepatocytes assessed as half life at 1 uM measured for 90 mins by LC-MS/MS analysis. The series is classed as ADME, cell-based, Hepatocyte. A digest of the protocol:
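Pooled cryopreserved rat or human hepatocytes, 0.5 million cells/mL, ~37 °C, peptide at 1 μM initial. Supernatants analysed by LC–MS/MS with peak height referenced to time zero. t1/2 = −0.693/slope of ln concentration vs time. Duplicate experiments. Testosterone, midazolam and 4-methylumbelliferone served as metabolic-competence controls.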

Series [18] in a line: Protein binding in Beagle dog plasma assessed as bound fraction at 200 to 1000 ng/ml incubated for 20 hrs in presence of AEBSF by LC-MS/MS analysis. It is filed as ADME, cell-free, Canis lupus familiaris. The note with it: dose 200-1000 ng/ml, read-out: PPB. The essentials: as §2
Series [19] concerns the target T4, Cytochrome P450 2B6 (Homo sapiens, UniProt P20813). Briefly: Inhibition of CYP2B6 in human liver microsomes using bupropion as substrate assessed as reduction in substrate hydroxylation incubated for 5 mins in presence of beta-NADPH measured by LC-MS/MS analysis. It is filed as ADME, Microsome. The essentials:
as §1

In series [20] the target is T2, Cytochrome P450 3A4. In words: Inhibition of CYP3A4 in human liver microsomes using midazolam as substrate assessed as reduction in substrate hydroxylation incubated for 5 mins in presence of beta-NADPH measured by LC-MS/MS analysis. It is filed as ADME, Microsome. The essentials:
as §1

In series [21] the target is T4, Cytochrome P450 2B6. In words: Inhibition of CYP2B6 in human liver microsomes using bupropion as substrate assessed as reduction in substrate hydroxylation incubated for 30 mins in presence of beta-NADPH measured by LC-MS/MS analysis. It is filed as ADME, Microsome. The essentials: as §1

Where a SMILES comes first, the peptide text is derived from it. [ ]: non-standard residue; d: D form. ξ: configuration not given here. ξDip = NC(C(=O)O)C(c1ccccc1)c1ccccc1

T2 sequence (P08684 whole entry): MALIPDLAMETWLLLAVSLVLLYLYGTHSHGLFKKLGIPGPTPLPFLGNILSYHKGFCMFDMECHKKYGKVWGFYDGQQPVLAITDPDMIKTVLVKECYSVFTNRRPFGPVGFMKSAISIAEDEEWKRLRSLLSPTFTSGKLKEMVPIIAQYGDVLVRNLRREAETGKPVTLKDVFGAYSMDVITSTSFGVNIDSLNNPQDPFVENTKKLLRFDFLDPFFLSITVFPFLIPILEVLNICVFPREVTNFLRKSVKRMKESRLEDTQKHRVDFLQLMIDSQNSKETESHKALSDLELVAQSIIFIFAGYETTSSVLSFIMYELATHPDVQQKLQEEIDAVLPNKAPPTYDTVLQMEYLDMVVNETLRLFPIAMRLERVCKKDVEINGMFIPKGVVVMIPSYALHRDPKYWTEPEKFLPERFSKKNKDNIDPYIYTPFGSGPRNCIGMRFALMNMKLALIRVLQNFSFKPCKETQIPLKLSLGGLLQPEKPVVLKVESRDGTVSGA
T1 sequence (P11712 whole entry, canonical isoform): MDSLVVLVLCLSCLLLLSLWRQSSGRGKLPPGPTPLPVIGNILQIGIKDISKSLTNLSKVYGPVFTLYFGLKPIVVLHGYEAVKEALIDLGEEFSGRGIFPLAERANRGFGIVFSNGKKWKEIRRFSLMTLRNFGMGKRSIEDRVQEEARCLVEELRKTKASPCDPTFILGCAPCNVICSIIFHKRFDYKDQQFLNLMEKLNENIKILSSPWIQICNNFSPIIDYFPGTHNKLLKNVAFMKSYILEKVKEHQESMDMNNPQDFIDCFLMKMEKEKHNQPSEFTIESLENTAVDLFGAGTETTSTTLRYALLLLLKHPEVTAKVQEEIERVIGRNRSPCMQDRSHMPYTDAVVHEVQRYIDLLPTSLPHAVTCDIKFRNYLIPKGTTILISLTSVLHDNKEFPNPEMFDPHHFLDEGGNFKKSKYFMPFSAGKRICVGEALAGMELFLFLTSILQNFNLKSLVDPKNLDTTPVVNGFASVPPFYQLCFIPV
T3 sequence (P05181 whole entry): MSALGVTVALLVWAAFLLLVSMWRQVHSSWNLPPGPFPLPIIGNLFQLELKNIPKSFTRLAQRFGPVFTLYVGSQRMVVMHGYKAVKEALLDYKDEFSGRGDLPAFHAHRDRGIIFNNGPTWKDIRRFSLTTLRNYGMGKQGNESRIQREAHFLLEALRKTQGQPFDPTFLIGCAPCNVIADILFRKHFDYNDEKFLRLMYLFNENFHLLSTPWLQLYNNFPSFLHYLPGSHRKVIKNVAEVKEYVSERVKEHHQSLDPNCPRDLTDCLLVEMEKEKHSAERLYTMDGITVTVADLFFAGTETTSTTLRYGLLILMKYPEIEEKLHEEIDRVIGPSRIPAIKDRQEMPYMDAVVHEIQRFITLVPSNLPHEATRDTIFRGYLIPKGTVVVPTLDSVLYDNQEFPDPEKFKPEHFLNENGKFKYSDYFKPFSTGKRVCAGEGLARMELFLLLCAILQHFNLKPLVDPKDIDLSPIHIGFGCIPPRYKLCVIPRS
T4 sequence (P20813 whole entry): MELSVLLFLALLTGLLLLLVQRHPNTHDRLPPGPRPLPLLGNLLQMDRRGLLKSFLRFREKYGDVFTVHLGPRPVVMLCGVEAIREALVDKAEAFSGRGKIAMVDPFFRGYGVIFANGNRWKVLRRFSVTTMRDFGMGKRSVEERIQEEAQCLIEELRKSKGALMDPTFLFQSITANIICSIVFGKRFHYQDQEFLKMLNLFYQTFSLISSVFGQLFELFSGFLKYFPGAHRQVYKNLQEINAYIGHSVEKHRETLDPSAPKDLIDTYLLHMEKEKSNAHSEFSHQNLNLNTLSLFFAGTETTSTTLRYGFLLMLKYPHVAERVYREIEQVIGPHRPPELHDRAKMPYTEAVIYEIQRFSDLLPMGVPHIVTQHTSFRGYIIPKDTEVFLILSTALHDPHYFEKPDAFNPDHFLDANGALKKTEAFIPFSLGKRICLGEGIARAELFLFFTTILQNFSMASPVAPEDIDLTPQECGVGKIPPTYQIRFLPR
Sequence of Cytochrome P450 2A6 (P11509 whole entry): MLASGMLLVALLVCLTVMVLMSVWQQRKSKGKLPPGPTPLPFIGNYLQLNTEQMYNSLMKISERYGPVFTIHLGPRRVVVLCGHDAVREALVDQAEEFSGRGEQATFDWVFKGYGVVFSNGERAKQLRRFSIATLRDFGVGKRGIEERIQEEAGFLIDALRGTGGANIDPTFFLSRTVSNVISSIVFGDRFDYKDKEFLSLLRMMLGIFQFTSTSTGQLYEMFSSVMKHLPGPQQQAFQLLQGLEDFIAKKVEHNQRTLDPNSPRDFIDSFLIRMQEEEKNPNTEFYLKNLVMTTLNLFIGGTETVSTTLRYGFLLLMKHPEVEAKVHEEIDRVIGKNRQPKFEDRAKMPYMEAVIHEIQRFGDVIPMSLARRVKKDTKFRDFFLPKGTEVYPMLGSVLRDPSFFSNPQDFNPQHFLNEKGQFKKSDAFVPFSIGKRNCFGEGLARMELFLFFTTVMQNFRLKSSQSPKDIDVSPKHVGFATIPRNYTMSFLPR
Sequence of Cytochrome P450 2C19 (P33261 whole entry): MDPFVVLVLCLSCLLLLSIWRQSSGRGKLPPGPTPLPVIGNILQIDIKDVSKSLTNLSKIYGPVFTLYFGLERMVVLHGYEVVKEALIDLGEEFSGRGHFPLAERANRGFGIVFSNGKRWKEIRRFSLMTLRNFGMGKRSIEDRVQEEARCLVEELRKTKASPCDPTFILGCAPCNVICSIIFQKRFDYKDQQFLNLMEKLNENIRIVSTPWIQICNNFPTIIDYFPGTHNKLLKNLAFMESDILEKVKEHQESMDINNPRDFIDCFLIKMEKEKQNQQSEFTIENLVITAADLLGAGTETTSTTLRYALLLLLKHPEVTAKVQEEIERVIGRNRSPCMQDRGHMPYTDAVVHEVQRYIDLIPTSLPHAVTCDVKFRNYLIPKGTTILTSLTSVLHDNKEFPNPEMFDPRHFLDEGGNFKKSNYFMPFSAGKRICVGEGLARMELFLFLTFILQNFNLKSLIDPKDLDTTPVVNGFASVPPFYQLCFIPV
Sequence of Cytochrome P450 2D6 (P10635 whole entry): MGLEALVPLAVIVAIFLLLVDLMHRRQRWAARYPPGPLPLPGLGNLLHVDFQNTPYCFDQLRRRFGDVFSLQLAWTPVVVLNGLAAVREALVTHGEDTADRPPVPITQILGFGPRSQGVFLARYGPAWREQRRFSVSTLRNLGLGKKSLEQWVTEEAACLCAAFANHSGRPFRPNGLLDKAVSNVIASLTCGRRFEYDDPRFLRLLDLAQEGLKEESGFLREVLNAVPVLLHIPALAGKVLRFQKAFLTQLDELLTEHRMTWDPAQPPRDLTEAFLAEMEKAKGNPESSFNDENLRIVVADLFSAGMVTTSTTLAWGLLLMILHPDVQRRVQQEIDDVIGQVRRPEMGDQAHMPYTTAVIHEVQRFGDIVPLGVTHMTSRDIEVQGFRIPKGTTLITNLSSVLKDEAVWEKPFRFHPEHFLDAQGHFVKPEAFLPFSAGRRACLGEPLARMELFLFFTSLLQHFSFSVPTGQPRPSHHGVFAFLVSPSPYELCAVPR

Regarding `NCCCC[C@H](NC(=O)C(NC(=O)[C@H](Cc1c[nH]c2ccccc12)NC(=O)[C@H](CCCCN)NC(=O)[C@H](CCCCN)NC(=O)[C@H](Cc1c[nH]c2ccccc12)NC(=O)[C@H](Cc1c[nH]c2ccccc12)NC(=O)[C@H](CCCCN)NC(=O)[C@@H](N)CCCCN)C(c1ccccc1)c1ccccc1)C(N)=O` (some centres undefined) (H-KKWWKKW[ξDip]K-NH2), the IC50 stood at 8.7 µM on Cytochrome P450 2C9 [1]; 9.3 µM at Cytochrome P450 3A4 [3]; 7 µM at Cytochrome P450 2A6; 63.7 µM on Cytochrome P450 3A4 [5]; 30 µM on Cytochrome P450 2E1 [11]; 30.9 µM at Cytochrome P450 2E1 [12]. Moreover, the IC50 at Cytochrome P450 2C19 worked out at 23.3 µM; on Cytochrome P450 2D6, 21.9 µM; on Cytochrome P450 3A4 [15], 12.1 µM; at Cytochrome P450 2C9 [16] it was 8.8 µM; at Cytochrome P450 2B6 [19], 27.7 µM; on Cytochrome P450 3A4 [20] it was 18.8 µM. For the same compound, the IC50 at Cytochrome P450 2B6 [21] turned out to be 18.6 µM. Besides, the fraction unbound at 20 h in [2] is above 0.2; in [7], above 0.25; in series [18], above 0.08. Moreover, in series [4], the Drug recovery worked out at 131 ng/mL. Further, the blood plasma ratio at 1 h is 0.76 in series [6] and 1.03 in [9]. For the same compound, the Drug uptake in [8] was 76%. Further, in series [10], the EC50 at 1 h is above 695 µM. In [13], this compound gave a half-life of 2.67 h. Also, the hepatocyte CLint at 1 µM in series [14] was 22 µL/min/1e6 cells. The half-life at 1 µM in [17] came to 1.07 h.

As usually defined, the IC50 is the concentration that inhibits the measured activity by half. Usually EC50 stands for the concentration that produces a half-maximal response. The term half-life denotes the time needed for the level to fall by half in the phase considered.
